Data as given in ChEMBL document CHEMBL1128731, “Furanfurin and thiophenfurin: two novel tiazofurin analogues. Synthesis, structure, antitumor activity, and interactions with inosine monophosphate dehydrogenase” (J Med Chem, 1995).

What was measured:
HL-60 [1] = assay: Inhibitory concentration against human HL-60 cell line(activity expressed as range); format: functional, cell-based
How it was run: (§1)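 Antiproliferative assay scoring [125I]-5-iodo-2'-deoxyuridine incorporation into DNA after 72 h drug–cell contact. Run on normal human bone marrow from five donors and in three assays on HL-60. Ratio is antilog(mean log IC50 or IC90) on bone marrow over the same on HL-60. Range limits are antilog(mean log IC50 ± 2SD).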

HL-60 [2] = assay: Inhibitory concentration against HL-60 human promyelocytic leukemia; format: functional, cell-based
How it was run: (§2)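 Cells in log phase plated with a range of drug concentrations (B16 5×10^3 cells/well; P388, L1210, LLC 10^4 cells/well; HL-60, K562, LoVo 2.5×10^5 cells/well). Growth read by modified MTT after 72 h drug contact at 37 °C. IC50 taken as the concentration reducing optical absorption by 50%, from Chou regression analysis. Maximum concentration tested 200 μM.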

Homo sapiens [3] = species on record: Homo sapiens; assay: (§3) Inhibitory concentration range against human bone marrow; format: functional, organism-based; how it was run: as §1
Homo sapiens [4] = species on record: Homo sapiens; assay: as §3; format: functional; how it was run: as §1
K562 [5] = assay: Compound was tested for its effect on UDP ribonucleotide levels of K562 cell at 50 uM concentration; format: functional, Homo sapiens
How it was run: (§4)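 K562 cells (1×10^7) were treated with saline or agent for 2 h at 37 °C, harvested by centrifugation and washed with cold saline. They were extracted with cold 10% trichloroacetic acid, neutralized with 0.5 M tri-n-octylamine in freon, and analyzed by HPLC. Levels are in nmol/g and expressed as % of saline control. Significance was set at p < 0.05.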

K562 [6] = assay: Compound was tested for its effect on UTP ribonucleotide levels of K562 cell at 10 uM concentration; format: functional, Homo sapiens; how it was run: as §4
K562 [7] = assay: Compound was tested for its effect on UTP ribonucleotide levels of K562 cell at 50 uM concentration; format: functional, Homo sapiens; how it was run: as §4
K562 [8] = assay: compound was tested for its effect on IMPDH activity against K562 cells at 50 uM concentration; format: functional, Homo sapiens
How it was run: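 K562 cells (1×10^6/mL, log phase) exposed 2 h at 37 °C to 10, 50 or 100 μM drug, or to saline. Cells washed and lysed in Tris-HCl pH 7.4/NaCl/MgCl2/NP-40/aprotinin, and the 13000g supernatant used as enzyme. Enzyme incubated 30 min at 37 °C with 286 μM [2,8-3H]IMP and 1 mM NAD. Tritium release counted; activity in nmol XMP/h/mg protein, as % of saline control.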

K562 [9] = assay: Compound was tested for its effect on GDP ribonucleotide levels of K562 cell at 50 uM concentration; format: functional, Homo sapiens; how it was run: as §4
K562 [10] = assay: Compound was tested for its effect on GMP ribonucleotide levels of K562 cell at 10 uM concentration; format: functional, Homo sapiens; how it was run: as §4
K562 [11] = assay: Compound was tested for its effect on GMP ribonucleotide levels of K562 cell at 50 uM concentration; format: functional, Homo sapiens; how it was run: as §4
K562 [12] = assay: Compound was tested for its effect on GTP ribonucleotide levels of K562 cell at 100 uM concentration; format: functional, Homo sapiens; how it was run: as §4
K562 [13] = assay: Compound was tested for its effect on GTP ribonucleotide levels of K562 cell at 10 uM concentration; format: functional, Homo sapiens; how it was run: as §4
K562 [14] = assay: Compound was tested for its effect on GTP ribonucleotide levels of K562 cell at 50 uM concentration; format: functional, Homo sapiens; how it was run: as §4
K562 [15] = assay: Formation of NAD analogue by compound at 50 uM concentration against human myelogenous leukemia K562; format: functional
How it was run: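 K562 cells (1×10^7/10 mL) were labeled with 185 nM [2,8-3H]adenosine for 1 h at 37 °C, then given saline or analogue for 2 h. Cells were pelleted, washed with PBS and extracted in cold 10% trichloroacetic acid. Extracts were neutralized with 0.5 M tri-n-octylamine in freon and run on SAX HPLC with ammonium phosphate buffer. Results are pmol NAD analogue per 10^9 cells.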

K562 [16] = assay: Compound was tested for its effect on IMP ribonucleotide levels of K562 cell at 10 uM concentration; format: functional, Homo sapiens; how it was run: as §4
K562 [17] = assay: Compound was tested for its effect on NAD ribonucleotide levels of K562 cell at 100 uM concentration; format: functional, Homo sapiens; how it was run: as §4
K562 [18] = assay: Inhibitory concentration against K562 human myelogenous leukemia cell line; format: functional, cell-based; how it was run: as §2
L1210 = assay: Inhibitory concentration against L1210 murine lymphocytic leukemia; format: functional, cell-based; details: Mus musculus; how it was run: as §2
K562 [19] = assay: Compound was tested for its effect on ADP ribonucleotide levels of K562 cell at 10 uM concentration; format: functional, Homo sapiens; how it was run: as §4
K562 [20] = assay: Compound was tested for its effect on AMP ribonucleotide levels of K562 cell at 50 uM concentration; format: functional, Homo sapiens; how it was run: as §4
K562 [21] = assay: Compound was tested for its effect on ATP ribonucleotide levels of K562 cell at 50 uM concentration; format: functional, Homo sapiens; how it was run: as §4
K562 [22] = assay: Compound was tested for its effect on CDP ribonucleotide levels of K562 cell at 10 uM concentration; format: functional, Homo sapiens; how it was run: as §4
K562 [23] = assay: Compound was tested for its effect on CTP ribonucleotide levels of K562 cell at 100 uM concentration; format: functional, Homo sapiens; how it was run: as §4
K562 [24] = assay: Compound was tested for its effect on CTP ribonucleotide levels of K562 cell at 10 uM concentration; format: functional, Homo sapiens; how it was run: as §4
K562 [25] = assay: Compound was tested for its effect on CTP ribonucleotide levels of K562 cell at 50 uM concentration; format: functional, Homo sapiens; how it was run: as §4
K562 [26] = assay: Compound was tested for its effect on GDP ribonucleotide levels of K562 cell at 10 uM concentration; format: functional, Homo sapiens; how it was run: as §4
Mus musculus [27] = assay: Average weight change of mice from onset to termination of drug treatment at 400 mg/kg dose; early death due to toxicity; format: functional, organism-based; design: dose 400 mg/kg
How it was run: (§5)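 Female BD2F1 mice (8 weeks, 20–22 g), eight per group, injected ip with 10^5 L1210 cells on day 0. From 24 h later, drug in 0.9% NaCl was given ip once daily for 9 days. Body weight change was averaged from onset to termination of treatment. Early deaths from toxicity were recorded.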

Mus musculus [28] = assay: Average weight change of mice from onset to termination of drug treatment at 6.2 mg/kg dose; format: functional; how it was run: as §5
P388 = assay: Inhibitory concentration against P388 murine lymphocytic leukemia cell lines; format: functional, cell-based; details: Mus musculus; how it was run: as §2
Mus musculus [29] = assay: Compound was tested for ratio of survival time of treated to control mice x100 at 25 mg/kg dose; format: functional
How it was run: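 Female BD2F1 mice (8 weeks old, 20–22 g), eight per group, injected ip with 10^5 L1210 leukemia cells on day 0. Starting 24 h later, drug dissolved in 0.9% NaCl given ip once daily for 9 consecutive days. % T/C = survival time of treated/control mice × 100. Body weight change tracked from start to end of treatment.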

Mus musculus [30] = assay: Average weight change of mice from onset to termination of drug treatment at 25 mg/kg dose; format: functional; how it was run: as §5
[31] = IC50 ratio against bone marrow samples to HL-60; format: functional; how it was run: as §1
K562 [32] = assay: Compound was tested for its effect on UMP ribonucleotide levels of K562 cell at 10 uM concentration; format: functional, Homo sapiens; how it was run: as §4
K562 [33] = assay: Compound was tested for its effect on IMP ribonucleotide levels of K562 cell at 100 uM concentration; format: functional, Homo sapiens; how it was run: as §4

Question: With `NC(=O)c1csc([C@@H]2O[C@H](CO)[C@@H](O)[C@H]2O)c1` as the compound, how does the IC50 (HL-60 [1]) read?
Answer: 2400 nM

Question: And the IC50 (HL-60 [2])?
Answer: 13.9 µM

Question: And the IC50 (Homo sapiens [3])?
Answer: 21.6 µM

Question: What about the IC90 (Homo sapiens [4]) of the same compound?
Answer: >128 µM

Question: What about the Control (K562 [5]) of the same compound?
Answer: 134%

Question: And the Control (K562 [6])?
Answer: 91%

Question: And the Control (K562 [7])?
Answer: 99%

Question: What about the Control (K562 [8]) of the same compound?
Answer: 37%

Question: What about the Control (K562 [9]) of the same compound?
Answer: 79%

Question: What about the Control (K562 [10]) of the same compound?
Answer: 98%

Question: What about the Control (K562 [11]) of the same compound?
Answer: 90%

Question: And the Control (K562 [12])?
Answer: 58%

Question: And the Control (K562 [13])?
Answer: 71%

Question: And the Control (K562 [14])?
Answer: 58%

Question: And the Formation (K562 [15])?
Answer: 505 pmol/10^9 cells

Question: And the Control (K562 [16])?
Answer: 314%

Question: What about the Control (K562 [17]) of the same compound?
Answer: 63%

Question: What about the IC50 (K562 [18]) of the same compound?
Answer: 8.8 µM

Question: What about the IC50 (L1210) of the same compound?
Answer: 7.6 µM

Question: And the Control (K562 [19])?
Answer: 122%

Question: And the Control (K562 [20])?
Answer: 140%

Question: And the Control (K562 [21])?
Answer: 88%

Question: What about the Control (K562 [22]) of the same compound?
Answer: 84%

Question: What about the Control (K562 [23]) of the same compound?
Answer: 32%

Question: What about the Control (K562 [24]) of the same compound?
Answer: 32%

Question: What about the Control (K562 [25]) of the same compound?
Answer: 32%

Question: And the Control (K562 [26])?
Answer: 97%

Question: And the Change (Mus musculus [27])?
Answer: Toxic

Question: And the Change (Mus musculus [28])?
Answer: 8.5%

Question: What about the IC50 (P388) of the same compound?
Answer: 3.2 µM

Question: What about the T/C (Mus musculus [29]) of the same compound?
Answer: 168%

Question: And the Change (Mus musculus [30])?
Answer: -9.8%

Question: What about the Ratio [31] of the same compound?
Answer: 21.9

Question: And the Control (K562 [32])?
Answer: 110%

Question: What about the Control (K562 [33]) of the same compound?
Answer: 689%
